Blank lines part the entries; values can stand above or below the molecule they belong to.
Experiments:
[1] = target: Heat shock protein HSP 90-alpha (Homo sapiens, UniProt P07900); experiment: Inhibition of FITC3-labeled PU-H71 binding to recombinant HSP90alpha (unknown origin) after 24 hrs by fluorescence polarization assay
[2] = target: T1, Heat shock protein 75 kDa, mitochondrial (Homo sapiens, UniProt Q12931); experiment: Inhibition of FITC3-labeled PU-H71 binding to recombinant human N-terminal His6-tagged TRAP1 (60 to 561 residues) expressed in Escherichia coli BL21(DE3) after 24 hrs by fluorescence polarization assay
T1 sequence (Q12931 whole entry): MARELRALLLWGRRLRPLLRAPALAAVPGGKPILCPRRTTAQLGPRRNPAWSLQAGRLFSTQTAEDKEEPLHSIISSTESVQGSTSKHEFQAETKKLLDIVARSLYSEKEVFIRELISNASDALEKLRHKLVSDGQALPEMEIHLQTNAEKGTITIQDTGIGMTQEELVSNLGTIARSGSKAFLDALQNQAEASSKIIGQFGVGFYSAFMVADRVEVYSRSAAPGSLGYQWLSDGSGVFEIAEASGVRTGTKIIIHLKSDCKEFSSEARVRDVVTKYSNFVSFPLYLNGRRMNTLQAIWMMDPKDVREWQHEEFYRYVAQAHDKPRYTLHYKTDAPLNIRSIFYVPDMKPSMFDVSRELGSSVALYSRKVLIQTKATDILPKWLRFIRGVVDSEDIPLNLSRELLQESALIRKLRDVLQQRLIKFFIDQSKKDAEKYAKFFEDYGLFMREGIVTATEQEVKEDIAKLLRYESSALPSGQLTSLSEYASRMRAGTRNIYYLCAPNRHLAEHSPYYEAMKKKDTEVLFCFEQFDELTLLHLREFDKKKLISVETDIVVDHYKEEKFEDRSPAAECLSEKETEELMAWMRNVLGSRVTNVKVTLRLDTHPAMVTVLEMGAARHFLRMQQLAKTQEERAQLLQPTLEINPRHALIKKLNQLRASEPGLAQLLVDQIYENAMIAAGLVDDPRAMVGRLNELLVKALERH
Method in brief: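 Recombinant TRAP1 (100 nM) incubated with 10 nM 1-FITC3 probe and varying inhibitor concentrations for 24 h at 4 °C. Buffer: PBS-type salts with 1 mM DTT, 2 mM MgCl2, 0.1 mg/mL BSA, 0.05% NP40, pH 7.3. Polarization (mP) scaled to maximum and minimum values; mean ± SEM of two independent experiments.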

HeLa [3] = experiment: Induction of apoptosis in human HeLa cells assessed as live cells at 20 uM after 24 hrs by Annexin V-FITC/propidium iodide staining based flow cytometry (reference value: 90.1%); assay type: functional
PC-3 [4] = experiment: Induction of apoptosis in human PC3 cells assessed as live cells at 20 uM after 24 hrs by Annexin V-FITC/propidium iodide staining based flow cytometry (reference value: 97.4%); assay type: functional
HeLa [5] = experiment: Induction of apoptosis in human HeLa cells assessed as necrotic cells at 20 uM after 24 hrs by Annexin V-FITC/propidium iodide staining based flow cytometry (reference value: 0.7%); assay type: functional
PC-3 [6] = experiment: Induction of apoptosis in human PC3 cells assessed as necrotic cells at 20 uM after 24 hrs by Annexin V-FITC/propidium iodide staining based flow cytometry (reference value: 0.2%); assay type: functional
HeLa [7] = experiment: Induction of apoptosis in human HeLa cells assessed as late apoptotic cells at 20 uM after 24 hrs by Annexin V-FITC/propidium iodide staining based flow cytometry (reference value: 5.3%); assay type: functional
PC-3 [8] = experiment: Induction of apoptosis in human PC3 cells assessed as early apoptotic cells at 20 uM after 24 hrs by Annexin V-FITC/propidium iodide staining based flow cytometry (reference value: 0.7%); assay type: functional
Hepatocyte = experiment: Cytotoxicity against mouse primary hepatocytes assessed as reduction in cell viability at 5 to 20 uM after 24 hrs by MTT assay; assay type: cell-based
Method in brief: (§1)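 Corneal cells kept in corneal medium; hepatocytes isolated from 8-week-old BALB/c mice and kept in M199/EBSS with 10% FBS. Cells given a range of drug concentrations for 24 h. MTT absorbance read at 595 nm and normalized to DMSO; two independent experiments in duplicate, mean ± SEM.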

PC-3 [9] = experiment: Induction of apoptosis in human PC3 cells assessed as late apoptotic cells at 20 uM after 24 hrs by Annexin V-FITC/propidium iodide staining based flow cytometry (reference value: 1.5%); assay type: functional
HeLa [10] = experiment: Induction of apoptosis in human HeLa cells assessed as early apoptotic cells at 20 uM after 24 hrs by Annexin V-FITC/propidium iodide staining based flow cytometry (reference value: 3.9%); assay type: functional
[11] = Cytotoxicity against human corneal cells assessed as reduction in cell viability at 5 to 20 uM after 24 hrs by MTT assay; assay type: cell-based; method in brief: as §1
Heat shock protein HSP90 [12] = target: T2, Heat shock protein HSP90 (Homo sapiens, UniProt P07900+P08238); experiment: Inhibition of HSP90 in human PC3 cells assessed as induction of HSP70 protein expression at 10 uM after 6 hrs by Western blot method; assay type: cell-based
Heat shock protein HSP90 [13] = target: T2, Heat shock protein HSP90; experiment: Inhibition of HSP90 in human HeLa cells assessed as induction of HSP70 protein expression at 10 uM after 6 hrs by Western blot method; assay type: cell-based

IC50 [1]: 97 nM
IC50 [2]: 138 nM
Structure (SMILES): COc1c(C)cnc(Cn2ncc3c(Cl)nc(N)nc32)c1C

IC50 [1]: > 10000 nM
IC50 [2]: > 10000 nM
Structure (SMILES): Nc1nc(Cl)c2cnc(Cc3ccc4c(c3)OCO4)n2n1

Structure (SMILES): CCNC(=O)c1noc(-c2cc(C(C)C)c(O)cc2O)c1-c1ccc(CN2CCOCC2)cc1 [LUMINESPIB]
Activity (HeLa [3]): 83%
Activity (PC-3 [4]): 93.5%
Activity (HeLa [5]): 0.9%
Activity (PC-3 [6]): 0.9%
Activity (HeLa [7]): 8.6%
Activity (PC-3 [8]): 0.7%
Activity (Hepatocyte): Toxic
Activity (PC-3 [9]): 5%
Activity (HeLa [10]): 7.5%
Activity [11]: Toxic

Structure (SMILES): CO[C@H]1/C=C\C=C(/C)C(=O)NC2=CC(=O)C(NCCN(C)C)=C(C[C@@H](C)C[C@H](OC)[C@H](O)[C@@H](C)/C=C(\C)[C@@H]1OC(N)=O)C2=O [ALVESPIMYCIN]
Activity (Hepatocyte): Toxic
inhibition (INH) (Heat shock protein HSP90 [12]): Active
Activity [11]: Toxic
inhibition (INH) (Heat shock protein HSP90 [13]): Active

Reference: ChEMBL document CHEMBL4017501, “Paralog Specificity Determines Subcellular Distribution, Action Mechanism, and Anticancer Activity of TRAP1 Inhibitors” (J Med Chem, 2017)
